According to the M2OR odorant receptor database:
Substitutions are numbered along the chain they refer to.

What was measured:
Settings in all cases: stereoisomer not certain
OR4N2 [1] = test system: T1, OR4N2
T1 sequence (whole entry): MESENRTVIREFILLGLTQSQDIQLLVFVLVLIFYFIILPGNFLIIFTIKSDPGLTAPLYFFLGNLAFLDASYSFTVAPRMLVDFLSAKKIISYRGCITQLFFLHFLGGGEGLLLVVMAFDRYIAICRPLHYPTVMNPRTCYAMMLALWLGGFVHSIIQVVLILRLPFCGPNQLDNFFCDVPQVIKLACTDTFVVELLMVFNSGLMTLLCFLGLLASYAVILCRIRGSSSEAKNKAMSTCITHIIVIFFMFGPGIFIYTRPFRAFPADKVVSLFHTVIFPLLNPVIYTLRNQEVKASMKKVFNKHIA
Method in brief: (§1)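 Each entry records the cell line, G-protein, co-transfected protein and tags used. Methods varied with the source, often transient luciferase assays in mammalian cell lines. A receptor–molecule pair is called responsive (active) if the original authors judged its signal statistically different from baseline and non-responsive (inactive) otherwise.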

OR4N4 (Homo sapiens) = target: T2, OR4N4 (Homo sapiens) (UniProt Q8N0Y3)
T2 sequence (whole entry): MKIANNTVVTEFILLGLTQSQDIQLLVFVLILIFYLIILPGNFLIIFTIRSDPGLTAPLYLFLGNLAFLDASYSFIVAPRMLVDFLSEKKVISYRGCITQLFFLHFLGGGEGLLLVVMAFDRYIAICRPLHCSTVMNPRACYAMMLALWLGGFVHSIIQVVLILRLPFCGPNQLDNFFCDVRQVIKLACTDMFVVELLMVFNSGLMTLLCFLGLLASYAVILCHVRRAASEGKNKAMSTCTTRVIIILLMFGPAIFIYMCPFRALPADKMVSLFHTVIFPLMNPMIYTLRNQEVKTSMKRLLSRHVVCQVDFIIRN
Method in brief: as §1

OR4N5 (Homo sapiens) = target: T3, OR4N5 (Homo sapiens) (UniProt Q8IXE1)
T3 sequence (whole entry): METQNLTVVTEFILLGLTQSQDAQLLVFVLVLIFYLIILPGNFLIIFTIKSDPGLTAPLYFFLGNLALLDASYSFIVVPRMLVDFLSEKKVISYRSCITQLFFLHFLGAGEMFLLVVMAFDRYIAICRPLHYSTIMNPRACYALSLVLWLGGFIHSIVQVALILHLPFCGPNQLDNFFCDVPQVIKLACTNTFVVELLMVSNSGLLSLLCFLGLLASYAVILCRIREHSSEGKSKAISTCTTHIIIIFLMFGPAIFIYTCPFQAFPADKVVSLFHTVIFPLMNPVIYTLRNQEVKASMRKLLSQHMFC
Method in brief: as §1

OR4P4 (Homo sapiens) = target: T4, OR4P4 (Homo sapiens) (UniProt Q8NGL7)
T4 sequence (whole entry): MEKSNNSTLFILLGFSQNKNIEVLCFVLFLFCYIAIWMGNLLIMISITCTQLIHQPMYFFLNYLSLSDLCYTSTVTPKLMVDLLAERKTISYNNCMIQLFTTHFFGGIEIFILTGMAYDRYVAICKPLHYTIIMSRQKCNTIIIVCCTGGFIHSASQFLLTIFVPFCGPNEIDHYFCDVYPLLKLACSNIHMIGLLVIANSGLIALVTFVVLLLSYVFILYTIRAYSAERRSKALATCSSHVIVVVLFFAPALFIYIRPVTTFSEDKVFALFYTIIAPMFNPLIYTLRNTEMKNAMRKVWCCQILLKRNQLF
Method in brief: as §1

OR4Q3 (Homo sapiens) = target: T5, OR4Q3 (Homo sapiens) (UniProt Q8NH05)
T5 sequence (whole entry): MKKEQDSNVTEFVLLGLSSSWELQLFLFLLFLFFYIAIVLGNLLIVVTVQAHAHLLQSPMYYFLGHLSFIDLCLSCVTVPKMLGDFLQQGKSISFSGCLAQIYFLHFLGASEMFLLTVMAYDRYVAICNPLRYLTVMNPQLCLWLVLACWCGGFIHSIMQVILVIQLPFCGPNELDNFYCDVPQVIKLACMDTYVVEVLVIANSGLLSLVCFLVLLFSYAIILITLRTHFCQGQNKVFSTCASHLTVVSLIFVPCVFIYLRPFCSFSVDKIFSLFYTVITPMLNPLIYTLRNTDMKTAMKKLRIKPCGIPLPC
Method in brief: as §1

OR4Q3 T135A = test system: T6, OR4Q3 T135A
T6 sequence (whole entry): T5 sequence (whole entry) with T135A
Method in brief: as §1

OR4S1 (Homo sapiens) = target: T7, OR4S1 (Homo sapiens) (UniProt Q8NGB4)
T7 sequence (whole entry): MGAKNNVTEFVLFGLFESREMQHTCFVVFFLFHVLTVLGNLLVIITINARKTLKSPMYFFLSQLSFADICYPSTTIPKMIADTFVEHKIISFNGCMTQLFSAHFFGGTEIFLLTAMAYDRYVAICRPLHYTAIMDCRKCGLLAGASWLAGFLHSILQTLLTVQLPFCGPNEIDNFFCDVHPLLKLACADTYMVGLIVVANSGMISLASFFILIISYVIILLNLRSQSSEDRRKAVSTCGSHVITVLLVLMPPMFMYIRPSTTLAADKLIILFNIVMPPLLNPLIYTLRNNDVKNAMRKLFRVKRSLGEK
Method in brief: as §1

OR4S2 (Homo sapiens) = target: T8, OR4S2 (Homo sapiens) (UniProt Q8NH73)
T8 sequence (whole entry): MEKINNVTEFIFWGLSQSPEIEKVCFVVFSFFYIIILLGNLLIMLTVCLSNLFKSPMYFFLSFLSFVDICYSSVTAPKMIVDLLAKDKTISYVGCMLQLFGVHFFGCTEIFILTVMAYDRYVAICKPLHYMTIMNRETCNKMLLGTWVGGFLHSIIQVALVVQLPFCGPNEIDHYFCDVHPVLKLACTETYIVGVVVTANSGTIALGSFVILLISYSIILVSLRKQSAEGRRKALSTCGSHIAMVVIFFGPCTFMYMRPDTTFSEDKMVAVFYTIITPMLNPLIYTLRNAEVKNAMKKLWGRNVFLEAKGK
Method in brief: as §1

OR4X1 (Homo sapiens) = target: T9, OR4X1 (Homo sapiens) (UniProt Q8NH49)
T9 sequence (whole entry): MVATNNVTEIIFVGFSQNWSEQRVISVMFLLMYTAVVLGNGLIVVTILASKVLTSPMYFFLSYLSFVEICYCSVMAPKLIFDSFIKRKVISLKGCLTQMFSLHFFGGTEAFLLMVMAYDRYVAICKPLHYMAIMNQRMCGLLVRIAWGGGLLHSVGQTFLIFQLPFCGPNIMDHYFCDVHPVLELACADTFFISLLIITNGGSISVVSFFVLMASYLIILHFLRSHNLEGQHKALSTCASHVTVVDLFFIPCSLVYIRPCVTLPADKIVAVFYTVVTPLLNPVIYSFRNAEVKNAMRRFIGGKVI
Method in brief: as §1

OR4X2 (Homo sapiens) = target: T10, OR4X2 (Homo sapiens) (UniProt Q8NGF9)
T10 sequence (whole entry): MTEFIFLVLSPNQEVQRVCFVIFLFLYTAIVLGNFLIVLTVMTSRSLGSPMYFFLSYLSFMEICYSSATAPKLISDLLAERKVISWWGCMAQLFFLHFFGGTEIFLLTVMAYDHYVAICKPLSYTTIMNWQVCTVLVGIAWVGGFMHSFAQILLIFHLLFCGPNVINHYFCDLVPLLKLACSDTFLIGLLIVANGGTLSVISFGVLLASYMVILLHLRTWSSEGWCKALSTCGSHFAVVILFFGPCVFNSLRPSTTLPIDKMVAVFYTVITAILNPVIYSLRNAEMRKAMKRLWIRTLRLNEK
Method in brief: as §1

OR51A2 (Homo sapiens) = target: T11, OR51A2 (Homo sapiens) (UniProt Q8NGJ7)
T11 sequence (whole entry): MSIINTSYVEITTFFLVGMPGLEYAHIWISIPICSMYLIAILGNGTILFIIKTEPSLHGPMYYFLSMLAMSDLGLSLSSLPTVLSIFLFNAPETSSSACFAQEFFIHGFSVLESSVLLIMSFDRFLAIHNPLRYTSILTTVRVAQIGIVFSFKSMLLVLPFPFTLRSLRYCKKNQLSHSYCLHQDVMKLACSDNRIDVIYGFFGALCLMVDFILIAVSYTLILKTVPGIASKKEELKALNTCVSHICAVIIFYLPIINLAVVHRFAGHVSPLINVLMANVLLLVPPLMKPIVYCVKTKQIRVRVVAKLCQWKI
Method in brief: as §1

OR51A4 (Homo sapiens) = target: T12, OR51A4 (Homo sapiens) (UniProt Q8NGJ6)
T12 sequence (whole entry): T11 sequence (whole entry) with G59E, T94I, S97N, S167N, P227L, E235Q, G267R, M288T, K289N, W311R
Method in brief: as §1

OR51A7 (Homo sapiens) = target: T13, OR51A7 (Homo sapiens) (UniProt Q8NH64)
T13 sequence (whole entry): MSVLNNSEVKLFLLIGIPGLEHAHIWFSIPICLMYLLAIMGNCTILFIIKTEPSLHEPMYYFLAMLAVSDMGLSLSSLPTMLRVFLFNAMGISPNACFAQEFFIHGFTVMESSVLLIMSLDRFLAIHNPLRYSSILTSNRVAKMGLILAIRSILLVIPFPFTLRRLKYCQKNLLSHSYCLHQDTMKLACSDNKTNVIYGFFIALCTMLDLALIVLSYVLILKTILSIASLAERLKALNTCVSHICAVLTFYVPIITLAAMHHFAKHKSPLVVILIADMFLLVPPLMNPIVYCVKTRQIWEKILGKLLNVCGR
Method in brief: as §1

OR51B2 (Homo sapiens) = target: T14, OR51B2 (Homo sapiens) (UniProt Q9Y5P1)
T14 sequence (whole entry): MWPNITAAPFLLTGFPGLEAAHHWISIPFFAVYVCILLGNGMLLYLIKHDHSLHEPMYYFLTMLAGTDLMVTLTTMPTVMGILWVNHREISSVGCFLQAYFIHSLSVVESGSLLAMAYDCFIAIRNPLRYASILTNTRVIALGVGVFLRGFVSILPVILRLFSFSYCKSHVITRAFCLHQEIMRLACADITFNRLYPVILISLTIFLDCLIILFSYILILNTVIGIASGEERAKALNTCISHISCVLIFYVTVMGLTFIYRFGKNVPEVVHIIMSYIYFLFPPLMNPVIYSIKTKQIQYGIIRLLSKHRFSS
Method in brief: as §1

OR51B4 (Homo sapiens) = target: T15, OR51B4 (Homo sapiens) (UniProt Q9Y5P0)
T15 sequence (whole entry): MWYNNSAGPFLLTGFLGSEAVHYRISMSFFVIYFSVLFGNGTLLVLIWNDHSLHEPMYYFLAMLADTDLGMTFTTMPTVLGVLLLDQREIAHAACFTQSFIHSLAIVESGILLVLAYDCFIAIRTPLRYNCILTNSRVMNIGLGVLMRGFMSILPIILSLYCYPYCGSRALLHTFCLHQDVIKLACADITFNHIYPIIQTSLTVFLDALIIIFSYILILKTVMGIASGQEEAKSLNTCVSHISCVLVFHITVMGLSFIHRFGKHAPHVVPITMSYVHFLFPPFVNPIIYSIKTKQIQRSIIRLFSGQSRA
Method in brief: as §1

OR51B5 (Homo sapiens) = target: T16, OR51B5 (Homo sapiens) (UniProt Q9H339)
T16 sequence (whole entry): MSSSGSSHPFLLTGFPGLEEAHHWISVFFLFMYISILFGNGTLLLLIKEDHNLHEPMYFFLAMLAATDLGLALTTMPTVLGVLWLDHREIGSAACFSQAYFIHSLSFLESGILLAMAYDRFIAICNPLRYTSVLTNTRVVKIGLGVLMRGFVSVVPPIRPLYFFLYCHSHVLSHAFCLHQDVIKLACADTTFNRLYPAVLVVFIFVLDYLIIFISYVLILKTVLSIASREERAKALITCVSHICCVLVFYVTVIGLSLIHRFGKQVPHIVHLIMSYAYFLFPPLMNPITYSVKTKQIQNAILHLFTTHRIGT
Method in brief: as §1

OR51B6 (Homo sapiens) = target: T17, OR51B6 (Homo sapiens) (UniProt Q9H340)
T17 sequence (whole entry): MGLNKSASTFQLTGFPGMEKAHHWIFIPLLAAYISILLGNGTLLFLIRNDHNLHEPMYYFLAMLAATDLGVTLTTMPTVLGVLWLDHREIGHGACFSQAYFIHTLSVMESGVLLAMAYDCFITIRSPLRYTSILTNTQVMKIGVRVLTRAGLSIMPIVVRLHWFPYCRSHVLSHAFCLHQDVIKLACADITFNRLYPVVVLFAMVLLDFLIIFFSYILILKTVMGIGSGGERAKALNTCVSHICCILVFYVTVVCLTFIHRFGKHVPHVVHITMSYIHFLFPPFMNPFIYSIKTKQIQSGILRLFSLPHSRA
Method in brief: as §1

OR4N2 [2] = test system: OR4N2; remark: listed apart in the source
Method in brief: as §1
Target sequence in this assay (as listed by the source): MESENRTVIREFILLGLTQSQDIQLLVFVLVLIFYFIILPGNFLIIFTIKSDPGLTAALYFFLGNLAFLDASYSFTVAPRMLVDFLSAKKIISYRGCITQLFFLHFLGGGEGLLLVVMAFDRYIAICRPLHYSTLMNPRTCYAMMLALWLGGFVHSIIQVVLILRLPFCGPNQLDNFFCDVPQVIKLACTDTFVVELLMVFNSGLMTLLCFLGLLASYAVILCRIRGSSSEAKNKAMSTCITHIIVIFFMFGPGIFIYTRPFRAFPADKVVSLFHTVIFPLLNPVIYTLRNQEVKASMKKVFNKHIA

OR4N4C (Homo sapiens) = OR4N4C (Homo sapiens) (UniProt A0A096LPK9)
Method in brief: as §1

OR4Q2 (Homo sapiens) = OR4Q2 (Homo sapiens) (UniProt P0C623)
Method in brief: as §1

Measured: odorant receptor agonist call

Chain of OR4Q2 (Homo sapiens) (P0C623 as listed by the source): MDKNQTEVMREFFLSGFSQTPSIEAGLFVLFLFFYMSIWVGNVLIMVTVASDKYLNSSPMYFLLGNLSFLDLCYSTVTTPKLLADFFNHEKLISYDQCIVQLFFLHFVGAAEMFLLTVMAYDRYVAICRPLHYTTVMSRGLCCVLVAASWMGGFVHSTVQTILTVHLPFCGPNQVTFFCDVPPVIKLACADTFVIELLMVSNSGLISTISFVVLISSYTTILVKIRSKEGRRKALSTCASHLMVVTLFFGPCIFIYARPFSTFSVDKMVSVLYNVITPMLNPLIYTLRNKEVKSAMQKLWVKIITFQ
Chain of OR4N4C (Homo sapiens) (A0A096LPK9 whole entry): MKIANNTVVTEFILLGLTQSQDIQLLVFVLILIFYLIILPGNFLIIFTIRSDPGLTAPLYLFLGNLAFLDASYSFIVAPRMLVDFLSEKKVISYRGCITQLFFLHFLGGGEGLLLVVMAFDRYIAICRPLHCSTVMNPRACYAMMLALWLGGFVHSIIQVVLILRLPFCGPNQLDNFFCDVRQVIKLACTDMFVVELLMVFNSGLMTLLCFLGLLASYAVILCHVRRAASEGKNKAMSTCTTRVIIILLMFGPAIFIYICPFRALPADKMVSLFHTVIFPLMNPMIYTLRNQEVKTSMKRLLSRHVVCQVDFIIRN

CCCCCCC=CCCC=O
inactive: OR4N2 [1] | OR4N4 (Homo sapiens) | OR4N5 (Homo sapiens) | OR4P4 (Homo sapiens) | OR4Q3 (Homo sapiens) | OR4Q3 T135A | OR4S1 (Homo sapiens) | OR4S2 (Homo sapiens) | OR4X1 (Homo sapiens) | OR4X2 (Homo sapiens) | OR51A2 (Homo sapiens) | OR51A4 (Homo sapiens) | OR51A7 (Homo sapiens) | OR51B2 (Homo sapiens) | OR51B4 (Homo sapiens) | OR51B5 (Homo sapiens) | OR51B6 (Homo sapiens)

O=c1ccc2ccccc2o1
inactive: OR4N2 [2] | OR4N2 [1] | OR51B5 (Homo sapiens)

CCCCCCCCC(=O)O
inactive: OR51A4 (Homo sapiens)

CCCCCCCCCCCCCCCCCC(=O)OC
inactive: OR51B5 (Homo sapiens)

CCCCCCCCCCCCCCCC(=O)[O-].[H+]
inactive: OR51B5 (Homo sapiens)

CC(=O)c1c(C)c([N+](=O)[O-])c(C(C)(C)C)c([N+](=O)[O-])c1C
inactive: OR4N4 (Homo sapiens) | OR4N4C (Homo sapiens) | OR4N5 (Homo sapiens) | OR4P4 (Homo sapiens) | OR4Q2 (Homo sapiens) | OR4Q3 (Homo sapiens) | OR4S1 (Homo sapiens) | OR4S2 (Homo sapiens) | OR4X1 (Homo sapiens) | OR4X2 (Homo sapiens) | OR51A2 (Homo sapiens) | OR51A4 (Homo sapiens) | OR51A7 (Homo sapiens) | OR51B2 (Homo sapiens) | OR51B4 (Homo sapiens) | OR51B5 (Homo sapiens) | OR51B6 (Homo sapiens)
